Bioassay records (PubChem)
T cruzi repl – blocks replication of Trypanosoma cruzi. inhibition, % (no concentration beside the values). T. cruzi beta-gal in NIH3T3, luminescence, 90 h. 300,000 compounds, 1.4% hits;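 active = mean inhibition across valid replicates above about 55%, limit read from the data; inconclusive = mean below that limit but half or more replicates reach it; inactive = mean below it, under half of replicates reach it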;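 note: signal also drops with host cell toxicity which is not excluded here; higher percent means less beta-gal luminescence so fewer parasites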
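Incubation – ≥90 h infection period, 3 h prior cell attachment · System – NIH/3T3 fibroblasts plus reporter T. cruzi · Doses – compound pinned at 50 nL/well, DMSO · Read-out basis – percent inhibition of parasite-derived β-gal signal · Signal – luminescent β-galactosidase signal after 60 min lysis · Also added – 5000 T. cruzi trypomastigotes/well · Medium – Low-serum DMEM with 2% FBS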
UBC13 polyUb – blocks human UBC13 polyubiquitin chain formation; TR-FRET; inhibition, % at 20 µM; 330,000 compounds, 0.47% hits; AID 485273; in the data active = inhibition above about 45%, passing the limit was not always enough; inconclusive = no clear call, values can overlap the other calls
Target sequence (P61088 whole entry, looked up): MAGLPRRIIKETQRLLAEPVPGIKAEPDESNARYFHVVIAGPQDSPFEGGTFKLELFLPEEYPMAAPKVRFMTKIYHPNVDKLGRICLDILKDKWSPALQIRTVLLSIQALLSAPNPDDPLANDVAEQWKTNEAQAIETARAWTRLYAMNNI
PP1 inh – blocks human PP1-alpha phosphatase, a PP5 counter-screen. P62136. purified PP1alpha, OMFP fluorescence. inhibition, % at 6.7 µM. 320,000 compounds, 0.9% hits. AID 2235;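 active = inhibition above the mean inhibition of all tested compounds plus 3 SD, computed separately for each screening campaign, cut at about 15% in these data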
Target sequence (P62136 whole entry, looked up): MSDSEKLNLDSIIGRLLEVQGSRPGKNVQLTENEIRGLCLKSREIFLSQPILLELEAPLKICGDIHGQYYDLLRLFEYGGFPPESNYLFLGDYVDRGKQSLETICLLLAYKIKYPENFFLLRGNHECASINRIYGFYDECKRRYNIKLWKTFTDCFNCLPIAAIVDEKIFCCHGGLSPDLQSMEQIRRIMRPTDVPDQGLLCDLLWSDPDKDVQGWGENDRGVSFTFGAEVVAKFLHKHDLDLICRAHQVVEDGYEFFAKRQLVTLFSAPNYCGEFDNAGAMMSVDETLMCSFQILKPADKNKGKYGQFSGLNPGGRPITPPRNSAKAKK
p-CIP stab down – compounds decreasing mouse p/CIP protein stability | Q05BA5 | F442A p/CIP-EGFP cells, EGFP fluorescence, 16 h | decrease of EGFP signal, % at 10 µM | 290,000 compounds, 0.01% hits;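 active = EGFP signal decrease of at least 30% at 10 µM or well 3 SD below plate mean, unless failing retest; inactive = the rest, including hits failing retest or dose response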
AI-2 QS modul – modulators of Vibrio harveyi AI-2 quorum sensing system | activity change, % at 7.5 µM | AID 2094 | 300,000 compounds, 0.4% hits | Vibrio harveyi JMH597 AI-2 luminescence/OD600 ratio, 9 h; stronger effect = lower value; strain lacks LuxN and CqsS sensors; 0 = neutral-control median; in the data active = activity change below about -75%, passing the limit was not always enough; inconclusive = no clear call, values can overlap the other calls;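 note: luminescence divided by OD600 gain over 9 h not by final OD600 alone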
Hits are given with their value; – = inactive; ? = inconclusive; · = no result given. A selection: hits, their analogues and other compounds. The true share with any hit is near 2.8%.

SMILES	T cruzi repl	UBC13 polyUb	PP1 inh	p-CIP stab down	AI-2 QS modul
O=C(Cc1cccs1)N/N=C/c1ccccc1	–	–	–	–	–
CC(=O)N1c2ccc(C)cc2C(c2ccccc2)CC1C (stereo unspecified)	–	–	–	–	·
Cc1ccc(C(=O)O/N=C(\N)Cc2ccc([N+](=O)[O-])cc2)c(Cl)c1	–	–	–	–	–
O=C(COC(=O)c1ccc2ccccc2n1)Nc1ccccc1F	·	–	·	·	·
O=c1c2c(-c3ccc([N+](=O)[O-])cc3)csc2nc2n1CCCCC2	–	–	–	–	–
CCOC(=O)c1sc2ncnc(N3CCN(CC)CC3)c2c1C	77	–	–	–	–
Cc1ccc(CNC(=O)CSc2nc3c(sc4ccccc43)c(=O)n2CCCN2CCCC2)cc1	63.7	–	–	–	–
COC(=O)Oc1ccc(/C=N/NC(=O)CSCc2ccccc2Br)cc1OC	–	–	–	–	–
CC(NC(=O)CSc1ccccc1)c1ccccc1 (stereo unspecified)	–	–	·	–	–
O=C(Nc1cccc(-c2cn3cccnc3n2)c1)c1ccco1	68	–	–	–	–
Cc1cccnc1NC(=O)c1ccc(S(=O)(=O)N2CCC(C)CC2)cc1	–	–	16.2	·	–
CCN1C(=O)/C(=C/C=C2\N(CC)c3cc(S(=O)(=O)N(C)C)ccc3N2c2ccccc2)SC1=S	–	–	–	–	–
Cc1ccc(C(=O)OCC(=O)NC2CCCCC2)cc1S(=O)(=O)N1CCCCC1	·	–	–	·	·
COc1ccc(CNC(=O)Nc2ccc(OC)cc2)cc1	–	–	–	–	–
O=C(NCCNC(=O)c1cnccn1)c1ccc(Cl)c(Cl)c1	–	–	–	–	–
O=[N+]([O-])c1ccc(S(=O)(=O)NCC(c2cccnc2)N2CCc3ccccc32)cc1 (stereo unspecified)	70	–	–	·	–
O=C(Oc1ccc2ccccc2c1)c1cncc(Br)c1	–	–	–	–	–
CSc1ncc2c(n1)-c1cc(C)ccc1SC2	75	–	–	–	–
CCN(CC)c1ccc(/C=N/NC(=O)Cc2cccs2)c(O)c1	–	·	15.9	–	–
Clc1ccc(SCc2csc(N3CCOCC3)n2)cc1	–	–	–	–	–
Cc1cc(N2CCCC2)nc2ccc(NC(=S)NCCCN3CCC(C)CC3)cc12	60.0	–	–	–	–
O=C(CCNC(=O)c1ccc(Br)cc1)OCc1ccccc1Cl	–	–	–	·	–
CN1CCN(c2nc(Nc3cccc(C(F)(F)F)c3)nc(N3CCOCC3)n2)CC1	58	–	–	–	–
CCOC(=O)/C(=N\Nc1ccccc1Cl)N1CCN(C)CC1	–	–	–	–	–
N#Cc1ccc(C(=O)OCCCc2cc3ccccc3c(=O)o2)cc1	·	–	–	·	·
SMILES	T cruzi repl	UBC13 polyUb	PP1 inh	p-CIP stab down	AI-2 QS modul
O=C(Oc1ccc2c(=O)c(Oc3ccc4ccccc4c3)coc2c1)c1cncc(Br)c1	–	–	–	–	-83.1
c1ccc(-c2ccc(C(c3ccccc3)n3ccnc3)cc2)cc1 (stereo unspecified)	–	·	16	–	–
Cc1ccc(-n2nc(C(=O)c3ccccc3)n3c(=O)c(Cc4ccccc4)nnc23)cc1	–	–	17	·	–
O=C(N/N=C\c1ccc(-c2ccccc2[N+](=O)[O-])o1)C1COc2ccccc2O1 (stereo unspecified)	–	–	–	–	–
CN1CCc2c(sc3c2c(=O)n(-c2ccccc2)c2nnc(SCc4ccc(Cl)cc4)n32)C1	61.0	–	–	–	–
CC1(C)Cc2c(c(N3CCOCC3)nc3sc4c(NCc5ccco5)nnnc4c23)CS1	–	–	–	–	–
Cc1ccc(N2C(=O)c3ccccc3NC2C(C)Cc2ccc3c(c2)OCO3)cc1 (stereo unspecified)	55.2	–	–	–	–
O=C(Nc1ccc(N2CCCC2)cc1)c1cccc(-c2cc3ccccc3oc2=O)c1	–	–	–	–	–
O=C(Cn1cc([N+](=O)[O-])cn1)Nc1nccs1	–	–	–	–	–
Cc1cc2c(=O)n(C)c(SCC(=O)Nc3cccc(F)c3)nc2s1	–	–	–	–	–
CCCCn1c2ccc(F)cc2c2nnc(SCCN3CCCCC3)nc21	59	–	·	–	–
CCSc1nnc(-c2cc(Br)ccc2NC(C)=O)c(=O)[nH]1	–	–	–	–	–
C/C(=N\NC(=O)c1cc(-c2ccc(C)s2)nc2ccccc12)c1cccnc1	–	–	·	–	–
O=[N+]([O-])c1ccc(C2(O)CN(c3ccccc3)C3=[N+]2CCS3)cc1 (stereo unspecified)	–	–	–	–	–
c1ccc2c(c1)CC/C2=N/Nc1nc2ccccc2[nH]1	66.9	–	–	–	–
O=C(/C=C/c1ccccc1)c1cc(Br)ccc(=O)c1O	–	–	17	–	–
CCN(CC(=O)Nc1ccccc1C(F)(F)F)C(=O)CCc1c(C)[nH]c(=O)c(C#N)c1C	–	–	–	–	–
O=C(Nc1ccncc1)c1ccc(-c2ccccc2)cc1	57.7	–	–	–	–
Cc1ccc(-n2c(C)cc(/C=N/NC(N)=S)c2C)cc1	65	–	–	–	–
CCN(C(=O)COC(=O)/C=C/c1c(C)nn(-c2ccccc2)c1C)C1CCS(=O)(=O)C1 (stereo unspecified)	–	–	–	–	–
COc1ccc(Br)cc1/C(C)=N/NC1=NCCN1	–	–	–	–	–
COc1cc(OC)c(NC(=O)CCCNC(=O)Cn2cnc3sc(C)c(C)c3c2=O)cc1Cl	–	–	–	–	–
O=C(Nc1cc(S(=O)(=O)N2CCCCCC2)ccc1OCC(F)(F)F)c1cnccn1	·	–	–	·	·
Cc1ccc(NC(=O)N(Cc2cccnc2)Cc2ccco2)cc1C	67	–	–	–	–
COC(=O)[C@@]12CCCCN1[C@H](c1ccc(-c3cccc(Cl)c3)c(OC)c1)[C@@H]1C(=O)N(C)C(=O)[C@@H]12	56.5	–	–	·	–
Cc1cc(/C=N/N2CCN(C)CC2)c(C)n1-c1ccccc1F	67	–	–	–	–
Cc1ccc(C(=O)Nc2ccc(N3CCN(C)CC3)nc2)cc1	–	–	–	–	–
Cc1cc(NC(=O)c2cncc(Br)c2)ccc1NC(=O)c1cc2ccccc2o1	–	–	–	–	–
Cc1nnc(C)c2c(C)n(C(c3ccccc3)c3ccccc3)c(C)c12	59	–	–	–	–
COc1ccc(C(=O)c2c(C(F)(F)F)oc3c2C(=O)c2ccccc2C3=O)cc1OC	65	–	–	–	–
